Measured values as given in ChEMBL document CHEMBL1165910, “Synthesis and biological evaluation of new [1,2,4]triazino[5,6-b]indol-3-ylthio-1,3,5-triazines and [1,2,4]triazino[5,6-b]indol-3-ylthio-pyrimidines against Leishmania donovani” (Eur J Med Chem, 2010).
≈ marks a conversion by molar mass, not a printed value. Calls of active or inactive are those of the source. No cut-off for these calls is given here.

Experiments:
[1] = (§1) Selectivity index, ratio of CC50 for mouse J774A1 cells to IC50 for IC50 Leishmania donovani MHOM/IN/Dd8; format: functional, J774.A1
[2] = test system: Leishmania donovani; test: Antileishmanial activity against Leishmania donovani MHOM/IN/Dd8 promastigote carrying firefly luciferase gene infected in mouse J774A1 cells assessed as relative luminescence unit at 40 ug/mL after 72 hrs; format: functional; conditions: for inhibition at 40 µg/mL: MHOM/IN/Dd8, J774.A1, 72 h; for inhibition: J774.A1
[3] = test system: Leishmania donovani; test: Antileishmanial activity against Leishmania donovani (MHOM/IN/Dd8) amastigote infected in mouse J774 cells assessed as after 72 hrs by luminometry; format: functional, organism-based; conditions: for IC50: MHOM/IN/Dd8, J774, 72 h
How it was run: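 J774 macrophages were seeded at 1.5 × 10^4 cells/well in RPMI-1640 with 10% foetal calf serum at 37 °C under CO2. After 24 h, medium was replaced with medium containing luciferase-transfected stationary-phase promastigotes (2.25 × 10^5/well). Test material at 0.25–10 in complete medium was then added for 72 h at 37 °C. Wells were given PBS plus Steady-Glo and read by luminometer; inhibition was calculated against untreated infected controls.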

[4] = Cytotoxicity against mouse J774A1 cells after 72 hrs by MTT assay; format: cell-based, J774.A1
How it was run: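 J774A.1 cells were grown in RPMI with 10% foetal calf serum and 40 µg/mL gentamycin. Exponentially growing cells (1 × 10^4/well) received compound dilutions, made from DMSO stock in complete medium, for 72 h at 37 °C in humidified CO2/air. MTT (5 mg/mL in PBS) was added for 2 h, supernatant removed and formazan dissolved in DMSO. A544 was read, and CC50 (50% viability reduction versus medium-only cells) was estimated by template.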

[5] = test system: Leishmania donovani; test: Antileishmanial activity against Leishmania donovani MHOM/IN/Dd8 promastigote carrying firefly luciferase gene infected in mouse J774A1 cells assessed as relative luminescence unit at 0.5 ug/mL after 72 hrs; format: functional; conditions: MHOM/IN/Dd8, J774.A1, 72 h
[6] = test system: J774.A1; test: as §1; format: functional
[7] = test system: Leishmania donovani; test: Antileishmanial activity against Leishmania donovani MHOM/IN/Dd8 promastigote carrying firefly luciferase gene infected in mouse J774A1 cells assessed as relative luminescence unit at 940 ug/mL after 72 hrs; format: functional, organism-based; conditions: J774.A1
[8] = test system: Leishmania donovani; test: Antileishmanial activity against Leishmania donovani (MHOM/IN/Dd8) amastigote infected in mouse J774 cells assessed as after 72 hrs by luminometry at 40 ug/ml; format: functional, organism-based

MIC ([3]; MHOM/IN/Dd8, 72 h)	IC50 [3]	Compound	Ratio CC50/IC50 [1]	inhibition at 40 µg/mL [2]	CC50 at 72 h [4]	other results
90.8 µM (≈ 38.2 µg/mL)	26.3 µM	CCN1CCN(c2nc(C)cc(Sc3nnc4c5ccccc5n(C)c4n3)n2)CC1	1.06	100%	28.1 µM	–
26.6 µM (≈ 13.8 µg/mL)	15.5 µM	CCN1CCN(c2nc(Sc3nnc4c5ccccc5n(C)c4n3)nc(N3CCN(CC)CC3)n2)CC1	6	100%	93.2 µM	–
> 169 µM	20.4 µM	N=C(N)c1ccc(OCCCCCOc2ccc(C(=N)N)cc2)cc1 [PENTAMIDINE]	–	–	52.8 µM	inhibition at 0.5 µg/mL [5]: 85%
–	–	D-Gluconic acid,2,4:2',4'-O-[oxybis-(oxidostibylidyne)]bis-,trisodium salt, nonahydrate	–	–	–	Ratio CC50/IC50 [6]: 5.53; inhibition [7]: 40%; MIC [3]: 164 µM
93.8 µM (≈ 34.3 µg/mL)	29.6 µM	Cc1cc(Sc2nnc3c4ccccc4n(C)c3n2)nc(NC(C)C)n1	3.66	99.2%	109 µM	–
–	–	Cn1c2ccccc2c2nnc(Sc3nc(NCCCN4CCOCC4)nc(NCCCN4CCOCC4)n3)nc21	–	–	–	inhibition [2]: inactive
139 µM (≈ 54.3 µg/mL)	25.7 µM	Cc1cc(Sc2nnc3c4ccccc4n(C)c3n2)nc(N2CCCCC2)n1	6.74	99.3%	173 µM	–
–	–	CN(C)CCNc1nc(NCCN(C)C)nc(Sc2nnc3c4ccccc4n(C)c3n2)n1	–	68.5%	–	–
–	–	CN1CCN(c2nc(Sc3nnc4c5ccccc5n(C)c4n3)nc(N3CCN(C)CC3)n2)CC1	–	–	–	inhibition [2]: inactive
68.7 µM (≈ 27.9 µg/mL)	57.8 µM	Cc1cc(Sc2nnc3c4ccccc4n(C)c3n2)nc(N2CCN(C)CC2)n1	0.5	99.9%	29.2 µM	–
–	–	Cc1cc(Sc2nnc3c4ccccc4n(C)c3n2)nc(NCCN(C)C)n1	–	100%	–	Ratio CC50/IC50 [6]: inactive; Activity [8]: inactive
–	–	CCCCNc1nc(NCCCC)nc(Sc2nnc3c4ccccc4n(C)c3n2)n1	–	93.2%	17.1 µM	Ratio CC50/IC50 [6]: inactive; Activity [8]: inactive
90.5 µM (≈ 37.1 µg/mL)	17.4 µM	CC(C)Nc1nc(NC(C)C)nc(Sc2nnc3c4ccccc4n(C)c3n2)n1	3.71	99.3%	64.5 µM	–
–	–	Cn1c2ccccc2c2nnc(Sc3nc(NC(C)(C)C)nc(NC(C)(C)C)n3)nc21	–	97.4%	–	Ratio CC50/IC50 [6]: inactive; Activity [8]: inactive
–	–	Cn1c2ccccc2c2nnc(Sc3nc(N4CCOCC4)nc(N4CCOCC4)n3)nc21	–	43.1%	–	–
–	–	Cc1cc(Sc2nnc3c4ccccc4n(C)c3n2)nc(NCCCN2CCOCC2)n1	–	95.1%	–	Ratio CC50/IC50 [6]: inactive; Activity [8]: inactive
–	–	Cc1cc(Sc2nnc3c4ccccc4n(C)c3n2)nc(N2CCOCC2)n1	–	–	–	inhibition [2]: inactive
–	–	CCN(CC)CCNc1nc(C)cc(Sc2nnc3c4ccccc4n(C)c3n2)n1	–	99.9%	–	Ratio CC50/IC50 [6]: inactive; Activity [8]: inactive
–	–	Cc1cc(Sc2nnc3c4ccccc4n(C)c3n2)nc(NCCN2CCOCC2)n1	–	51.1%	–	–
–	–	CCN(CC)CCNc1nc(NCCN(CC)CC)nc(Sc2nnc3c4ccccc4n(C)c3n2)n1	–	49.3%	–	–
–	–	Cc1cc(Sc2nnc3c4ccccc4n(C)c3n2)nc(NC(C)(C)C)n1	–	66.7%	–	–
110 µM (≈ 41.8 µg/mL)	18.3 µM	CCCCNc1nc(C)cc(Sc2nnc3c4ccccc4n(C)c3n2)n1	4.82	99.7%	88.4 µM	–
20.5 µM (≈ 9.48 µg/mL)	4.01 µM	Cn1c2ccccc2c2nnc(Sc3nc(N4CCCCC4)nc(N4CCCCC4)n3)nc21	56.61	75.6%	227 µM	–
–	–	Cn1c2ccccc2c2nnc(Sc3nc(NCCN4CCOCC4)nc(NCCN4CCOCC4)n3)nc21	–	77.1%	–	Ratio CC50/IC50 [6]: inactive; Activity [8]: inactive
